Here are results for 21 compounds from ChEMBL document CHEMBL3352155, “Synthesis, antitumor activity, and structure-activity relationship study of trihydroxylated 2,4,6-triphenyl pyridines as potent and selective topoisomerase II inhibitors” (Eur J Med Chem, 2014).

Each structure is given as a SMILES string. Structures can show the parent of a compound that is named as a salt.

The subject of assay [1] is HEK293. The experiment in a line: Cytotoxicity against HEK293 cells after 4 days by CCK-8 assay. In kind it is cell-based. The note with it: Homo sapiens, HEK293, 96 h. In short, it runs like this: (§1)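 Cells were seeded at 2–4 × 10^4 per well and grown overnight in medium with 10% FBS at 37 °C under 5% CO2. On day 2, after 4 h FBS starvation, the medium was replaced with medium holding graded compound concentrations. On day 4, CCK-8 was added for 4 h and A450 was read. IC50 came from a four-parameter logistic fit; three experiments run in triplicate.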
(In general: Formazan colour is commonly taken as a measure of viable cells.)

Assay [2] relates to DU-145. The experiment in a line: Cytotoxicity against human DU145 cells after 4 days by CCK-8 assay. In kind it is functional, cell-based. Conditions: DU-145, 96 h. The method, boiled down: as §1
Assay [3] concerns T47D. The experiment in a line: Cytotoxicity against human T47D cells after 4 days by CCK-8 assay. In kind it is functional, cell-based. Conditions: 96 h. The method, boiled down: as §1
The target in assay [4] is DNA topoisomerase 2-alpha (Homo sapiens) (UniProt P11388). Nature of the assay: Inhibition of recombinant human DNA topoisomerase 2alpha assessed as relaxation of supercoiled DNA pBR322 at 20 uM after 30 mins using ethidium bromide staining by agarose gel electrophoresis. The method, boiled down: (§2)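 The reaction held 200 ng supercoiled pBR322 with 1 unit human topo IIα, with or without compound, for 30 min at 30 °C. Buffer was 10 mM Tris-HCl pH 7.9, 50 mM NaCl, 5 mM MgCl2, 1 mM EDTA, 1 mM ATP and BSA. EDTA was added to stop it. Products ran on 1% agarose in TAE at 25 V for 4 h, were stained with ethidium bromide, and supercoiled DNA was quantitated under UV.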

The target in assay [5] is T1, DNA topoisomerase 1 (Homo sapiens) (UniProt P11387).
T1 sequence (whole entry): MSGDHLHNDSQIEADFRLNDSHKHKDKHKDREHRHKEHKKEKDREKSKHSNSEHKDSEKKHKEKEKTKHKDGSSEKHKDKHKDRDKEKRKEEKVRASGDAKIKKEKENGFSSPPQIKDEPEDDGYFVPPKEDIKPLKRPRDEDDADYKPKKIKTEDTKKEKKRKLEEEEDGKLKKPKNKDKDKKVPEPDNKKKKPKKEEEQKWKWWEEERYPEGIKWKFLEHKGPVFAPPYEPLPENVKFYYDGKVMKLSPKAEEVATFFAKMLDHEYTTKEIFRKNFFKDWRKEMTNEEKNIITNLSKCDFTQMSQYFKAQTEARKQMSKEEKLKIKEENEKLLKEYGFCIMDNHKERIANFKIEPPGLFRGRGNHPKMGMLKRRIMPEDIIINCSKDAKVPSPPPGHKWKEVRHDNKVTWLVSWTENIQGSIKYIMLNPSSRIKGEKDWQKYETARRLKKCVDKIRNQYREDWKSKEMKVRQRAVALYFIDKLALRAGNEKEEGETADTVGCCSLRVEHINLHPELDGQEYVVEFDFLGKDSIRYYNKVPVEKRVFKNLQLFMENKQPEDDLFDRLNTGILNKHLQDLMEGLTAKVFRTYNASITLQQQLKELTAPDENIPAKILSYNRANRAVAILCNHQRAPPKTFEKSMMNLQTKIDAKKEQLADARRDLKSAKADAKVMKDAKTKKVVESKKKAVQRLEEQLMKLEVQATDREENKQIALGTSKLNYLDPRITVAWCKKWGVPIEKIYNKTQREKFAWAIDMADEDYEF
The experiment in a line: Inhibition of recombinant human DNA topoisomerase 1 assessed as relaxation of supercoiled DNA pBR322 at 100 uM after 30 mins using ethidium bromide staining by agarose gel electrophoresis. In short, it runs like this:
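A mix of 100 ng supercoiled pBR322 and 1 unit recombinant human topo I, with or without compound, was held 30 min at 37 °C. Buffer was 10 mM Tris-HCl pH 7.9, 150 mM NaCl, 0.1% BSA, 1 mM spermidine and 5% glycerol. A sarcosyl stop solution ended the reaction. Products ran on 1% agarose in TAE at 15 V for 7 h, were stained with ethidium bromide and quantitated under UV.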

The nature of assay [6]: Cytotoxicity against human HCT15 cells […] by CCK-8 assay. In kind it is functional, cell-based. Conditions: HCT-15. The method, boiled down: as §1
The target in assay [7] is DNA topoisomerase 2-alpha (Homo sapiens) (UniProt P11388). Nature of the assay: Inhibition of recombinant human DNA topoisomerase 2alpha assessed as relaxation of supercoiled DNA pBR322 at 100 uM after 30 mins using ethidium bromide staining by agarose gel electrophoresis. The method, boiled down: as §2

Chain of DNA topoisomerase 2-alpha (Homo sapiens) (P11388 whole entry): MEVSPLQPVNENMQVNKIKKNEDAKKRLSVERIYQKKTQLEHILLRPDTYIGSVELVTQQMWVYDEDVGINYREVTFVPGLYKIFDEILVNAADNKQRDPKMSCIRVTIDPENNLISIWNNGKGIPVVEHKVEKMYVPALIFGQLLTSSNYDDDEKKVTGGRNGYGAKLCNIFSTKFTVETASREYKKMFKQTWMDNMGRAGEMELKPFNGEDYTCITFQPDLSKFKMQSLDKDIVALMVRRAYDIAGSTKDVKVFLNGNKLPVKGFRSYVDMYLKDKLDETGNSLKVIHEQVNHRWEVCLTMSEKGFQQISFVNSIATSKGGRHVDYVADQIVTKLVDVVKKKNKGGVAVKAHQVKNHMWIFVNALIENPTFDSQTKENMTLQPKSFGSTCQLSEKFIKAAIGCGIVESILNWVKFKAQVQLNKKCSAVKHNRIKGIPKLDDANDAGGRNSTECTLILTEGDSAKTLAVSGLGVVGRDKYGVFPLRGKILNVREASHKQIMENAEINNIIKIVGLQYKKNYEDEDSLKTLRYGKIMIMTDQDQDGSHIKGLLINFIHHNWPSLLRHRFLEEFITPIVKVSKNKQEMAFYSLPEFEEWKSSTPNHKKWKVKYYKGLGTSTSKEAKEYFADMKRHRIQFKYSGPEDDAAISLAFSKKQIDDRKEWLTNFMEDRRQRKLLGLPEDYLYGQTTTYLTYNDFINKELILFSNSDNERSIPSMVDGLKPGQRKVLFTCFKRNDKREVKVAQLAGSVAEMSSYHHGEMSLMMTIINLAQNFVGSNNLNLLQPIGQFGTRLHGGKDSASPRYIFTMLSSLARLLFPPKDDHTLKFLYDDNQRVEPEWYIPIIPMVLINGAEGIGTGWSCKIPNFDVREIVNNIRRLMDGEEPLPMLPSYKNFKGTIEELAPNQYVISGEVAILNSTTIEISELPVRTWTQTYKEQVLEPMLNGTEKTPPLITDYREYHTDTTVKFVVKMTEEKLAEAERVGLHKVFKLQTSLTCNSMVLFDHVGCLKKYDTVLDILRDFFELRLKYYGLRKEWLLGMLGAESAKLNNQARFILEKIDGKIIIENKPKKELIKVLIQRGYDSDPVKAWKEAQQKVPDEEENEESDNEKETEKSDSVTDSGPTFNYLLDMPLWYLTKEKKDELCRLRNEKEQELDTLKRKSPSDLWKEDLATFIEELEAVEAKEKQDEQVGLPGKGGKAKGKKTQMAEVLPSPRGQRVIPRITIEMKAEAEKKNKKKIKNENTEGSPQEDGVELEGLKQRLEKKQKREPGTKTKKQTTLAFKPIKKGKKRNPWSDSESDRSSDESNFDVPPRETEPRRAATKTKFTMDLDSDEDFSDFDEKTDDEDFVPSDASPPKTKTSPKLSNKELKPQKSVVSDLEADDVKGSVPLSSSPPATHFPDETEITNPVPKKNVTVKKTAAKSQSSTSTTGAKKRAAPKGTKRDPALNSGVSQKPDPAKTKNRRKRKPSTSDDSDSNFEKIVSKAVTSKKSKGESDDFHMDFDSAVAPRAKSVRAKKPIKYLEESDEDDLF

As usually defined, the IC50 is the point on the concentration scale where inhibition reaches its midpoint. Low readings indicate greater potency, high ones weaker potency. For the compound `COc1cccc2c1C(=O)c1c(O)c3c(c(O)c1C2=O)C[C@@](O)(C(=O)CO)C[C@@H]3O[C@H]1C[C@H](N)[C@H](O)[C@H](C)O1` [DOXORUBICIN HYDROCHLORIDE], the IC50 is 1.22 µM in assay [1], 3.89 µM in assay [2] and 3.12 µM in assay [3].

By inhibition is commonly meant the relative decrease from the control value, in per cent. With `Oc1cccc(-c2cc(-c3ccccc3O)cc(-c3cccc(O)c3)n2)c1`, the inhibition in assay [4] was 9.3%; in assay [5], 0%; in assay [7] it was 100%. Further, the IC50 in assay [6] was 5.15 µM; in assay [1], 0.13 µM; in assay [2], above 50 µM; in assay [3], 4.57 µM.

Take `Oc1ccc(-c2cc(-c3cccc(O)c3)nc(-c3cccc(O)c3)c2)cc1`: the inhibition in assay [4] stood at 9.6%; in assay [5], 0%; in assay [7] it was 100%. Also, the IC50 in assay [6] is 3.81 µM; in assay [1], 0.73 µM; in assay [2], 1.76 µM; in assay [3] it was 2.23 µM.

On to `Oc1cccc(-c2cc(-c3ccccc3O)cc(-c3ccccc3O)n2)c1`, for which the inhibition stood at 6.6% in assay [4], 0% in assay [5] and 87.9% in assay [7]. Further, the IC50 in assay [6] was 3.39 µM; in assay [1], 0.73 µM; in assay [2], 3.98 µM; in assay [3], 5.76 µM.

Consider `COc1cc([C@@H]2c3cc4c(cc3[C@@H](O[C@@H]3O[C@@H]5CO[C@@H](C)O[C@H]5[C@H](O)[C@H]3O)[C@H]3COC(=O)[C@H]23)OCO4)cc(OC)c1O` [ETOPOSIDE], for which the IC50 turned out to be 7.74 µM in assay [6], 1.04 µM in assay [1] and 8.74 µM in assay [3].

Turning to `Oc1ccc(-c2cc(-c3cccc(O)c3)cc(-c3cccc(O)c3)n2)cc1`, the inhibition in assay [4] amounted to 3.7%; in assay [5], 0%; in assay [7], 100%. Moreover, the 50% inhibitory concentration (IC50) came out at 3.09 µM in assay [6], 1.56 µM in assay [1], 1.94 µM in assay [2] and 3.92 µM in assay [3].

In the case of `Oc1ccc(-c2cc(-c3ccc(O)cc3)nc(-c3ccc(O)cc3)c2)cc1`, the inhibition in assay [4] came to 7.9%; in assay [5], 3.8%; in assay [7], 79.1%. For the same compound, the IC50 in assay [6] is 5.12 µM; in assay [1], 0.79 µM; in assay [2], 3.16 µM; in assay [3], 4.27 µM.

With `Oc1ccc(-c2cc(-c3ccccc3O)cc(-c3ccc(O)cc3)n2)cc1`, the values for the inhibition in assay [4], in assay [5] and in assay [7] were 5.4%, 0.4% and 100%, respectively. Moreover, the IC50 in assay [6] was 1.92 µM; in assay [1], 0.78 µM; in assay [2] it was 0.98 µM; in assay [3] it was 5.35 µM.

Take `Oc1ccc(-c2cc(-c3ccc(O)cc3)nc(-c3ccccc3O)c2)cc1`: the inhibition in assay [4] worked out at 1.8%; in assay [5], 0%; in assay [7] it was 44%. Also, the IC50 is above 50 µM in assay [6], 26.3 µM in assay [1], above 50 µM in assay [2] and above 50 µM in assay [3].

With `Oc1cccc(-c2cc(-c3ccccc3O)nc(-c3ccccc3O)c2)c1`, the inhibition in assay [4] came out at 7.1%; in assay [5], 4.9%; in assay [7], 99.4%. In addition, the IC50 in assay [6] was found to be 5.02 µM; in assay [1], 0.08 µM; in assay [2], 5.4 µM; in assay [3], 3.42 µM.

In the case of `CC[C@@]1(O)C(=O)OCc2c1cc1n(c2=O)Cc2cc3ccccc3nc2-1` [CAMPTOTHECIN], the IC50 in assay [6] came to 1.98 µM; in assay [1], 0.28 µM; in assay [3], 0.75 µM.

With `Oc1ccc(-c2cc(-c3ccccc3O)cc(-c3cccc(O)c3)n2)cc1`, the inhibition in assay [4] worked out at 7.4%; in assay [5], 0%; in assay [7] it was 92.2%. The IC50 is 4.85 µM in assay [6], 5.65 µM in assay [1], 5.37 µM in assay [2] and 0.65 µM in assay [3].

Regarding `Oc1ccc(-c2cc(-c3cccc(O)c3)cc(-c3ccc(O)cc3)n2)cc1`, the inhibition in assay [4] turned out to be 48.2%; in assay [5], 0%; in assay [7] it was 90.1%. The IC50 in assay [6] was above 50 µM; in assay [1], above 50 µM; in assay [2], 1.4 µM; in assay [3], 4.07 µM.

On to `Oc1cccc(-c2cc(-c3cccc(O)c3)nc(-c3ccccc3O)c2)c1`, for which the inhibition in assay [5] is 1.9%; in assay [7] it was 11.3%. Further, the IC50 in assay [6], in assay [1], in assay [2] and in assay [3] was above 50 µM throughout.

With `Oc1ccc(-c2cc(-c3cccc(O)c3)cc(-c3ccccc3O)n2)cc1`, the values for the inhibition in assay [4], in assay [5] and in assay [7] were 1.6%, 8.4% and 31.3%, respectively. Besides, the IC50 in assay [6], in assay [1], in assay [2] and in assay [3] was above 50 µM throughout.

Consider `Oc1ccccc1-c1cc(-c2ccccc2O)nc(-c2ccccc2O)c1`, for which the inhibition was found to be 10.1% in assay [4], 0% in assay [5] and 95.1% in assay [7]. Also, the IC50 in assay [6] was 2.18 µM; in assay [1], 0.14 µM; in assay [2], 5.04 µM; in assay [3] it was 2.51 µM.

In the case of `Oc1cccc(-c2cc(-c3cccc(O)c3)nc(-c3cccc(O)c3)c2)c1`, the inhibition in assay [4] is 8.3%; in assay [5] it was 0%; in assay [7], 100%. In addition, the IC50 was determined as 3.95 µM in assay [6], 0.74 µM in assay [1], 4.04 µM in assay [2] and 2.05 µM in assay [3].

In the case of `Oc1ccc(-c2cc(-c3ccccc3O)cc(-c3ccccc3O)n2)cc1`, the results for the inhibition in assay [4], in assay [5] and in assay [7] were 21.3%, 0.3% and 77.6%, respectively. Also, the IC50 in assay [6] was 8.24 µM; in assay [1] it was 6.99 µM; in assay [2], 0.36 µM; in assay [3] it was 0.96 µM.

`Oc1ccc(-c2cc(-c3cccc(O)c3)nc(-c3ccccc3O)c2)cc1`: the inhibition in assay [4] was determined as 38.5%; in assay [5], 1.5%; in assay [7], 80.6%. For the same compound, the IC50 is 5.83 µM in assay [6], 7.42 µM in assay [1], 3.42 µM in assay [2] and 4.81 µM in assay [3].

For `Oc1ccc(-c2cc(-c3ccc(O)cc3)nc(-c3cccc(O)c3)c2)cc1`, the inhibition in assay [4] is 15.8%; in assay [5], 0%; in assay [7], 100%. In addition, the IC50 amounted to 3.52 µM in assay [6], 0.84 µM in assay [1], 5.8 µM in assay [2] and 4.47 µM in assay [3].

For `Oc1ccc(-c2cc(-c3ccccc3O)nc(-c3ccccc3O)c2)cc1`, the values for the inhibition in assay [4], in assay [5] and in assay [7] were 2.9%, 3.7% and 46.9%, respectively. Also, the IC50 was above 50 µM in assay [6], above 50 µM in assay [1], above 50 µM in assay [2] and 18.3 µM in assay [3].
